Source: ChEMBL document CHEMBL1134305, “Synthesis and structure-activity relationships of N-(1-benzylpiperidin-4-yl)arylacetamide analogues as potent sigma1 receptor ligands” (J Med Chem, 2001)

target: Sigma 2 receptor; experiment: Binding affinity for sigma 2 opioid receptor, measured on rat liver membranes using [3H]- DTG as radioligand in the presence of (+)-pentazocine; parameters: species or system Membrane
Procedure, shortened: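 Rat liver P2 membranes (male Sprague-Dawley, 300-350 g; 35 µg protein) incubated with 3 nM [3H]DTG plus 100 nM (+)-pentazocine masking σ1 sites, in 50 mM Tris-HCl pH 8.0, 120 min, 25 °C. Test compounds at 0.005-1000 nM (eight concentrations). Nonspecific binding defined with 5 µM DTG. Filtration, scintillation counting. IC50 by nonlinear regression, generally in triplicate. Ki from at least three experiments.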

Structure (SMILES) | Ki [nM]
O=C(Cc1cccc(Cl)c1)NC1CCN(Cc2ccc(I)cc2)CC1 | 257
O=C(Cc1ccc2ccccc2c1)NC1CCN(Cc2ccccc2)CC1 | 112
O=C(Cc1ccccc1F)NC1CCN(Cc2ccc(F)cc2)CC1 | 140
O=C(Cc1cccc(F)c1)NC1CCN(Cc2cccc(I)c2)CC1 | 50.3
O=C(Cc1cc(=O)oc2cc(O)ccc12)NC1CCN(Cc2ccccc2)CC1 | > 1000
O=C(Cc1ccccc1)NC1CCN(Cc2ccc(C(F)(F)F)cc2)CC1 | 300
O=C(Cc1ccccc1)NC1CCN(CCc2ccccc2)CC1 | 107
O=C(Cc1cccc(F)c1)NC1CCN(Cc2ccc(F)cc2)CC1 | 31
O=C(Cc1ccccc1)NC1CCN(Cc2ccc3ccccc3c2)CC1 | 189
O=C(Cc1ccncc1)NC1CCN(Cc2ccccc2)CC1 | > 1000
O=C(Nc1cccc2ccccc12)NC1CCN(Cc2ccccc2)CC1 | 25
O=C(Cc1cccnc1)NC1CCN(Cc2ccccc2)CC1 | > 1000
O=C(Cc1ccccc1)NC1CCN(Cc2cccc(I)c2)CC1 | 191
O=C(Cc1ccsc1)NC1CCN(Cc2ccccc2)CC1 | 337
O=C(Cc1c[nH]cn1)NC1CCN(Cc2ccccc2)CC1 | > 1000
O=C(Cc1cccs1)NC1CCN(Cc2ccccc2)CC1 | 393
O=C(Cc1cccc(Cl)c1)NC1CCN(Cc2cccc(I)c2)CC1 | 30.3
O=C(Cc1ccccn1)NC1CCN(Cc2ccccc2)CC1 | > 1000
COc1ccc2c(c1)C(CC(=O)NC1CCN(Cc3ccccc3)CC1)CC2=O (stereo not given) | 416
O=C(Cc1ccccc1)NC1CCN(Cc2ccc(Cl)c(Cl)c2)CC1 | 423
O=C(Cc1cccc(Cl)c1)NC1CCN(Cc2ccc(F)cc2)CC1 | 9.38
O=C(Cc1ccccc1)NC1CCN(Cc2cccc(F)c2)CC1 | > 1000
O=C(Cc1ccccc1)NC1CCN(Cc2ccc(I)cc2)CC1 | 694

Structure (SMILES) | Ki [nM]
O=C(Cc1c[nH]c2ccc(Br)cc12)NC1CCN(Cc2ccccc2)CC1 | 678
O=C(Cc1cccc(Br)c1)NC1CCN(Cc2ccc(F)cc2)CC1 | 6.06
O=C(Cc1ccccc1)NC1CCN(Cc2ccc3c(c2)OCO3)CC1 | 171
O=C(Cc1cccc2ccccc12)NC1CCN(Cc2ccccc2)CC1 | 39.4
O=C(Cc1cccc(Br)c1)NC1CCN(Cc2cccc(I)c2)CC1 | 59.3
O=C(Cc1ccccc1)NC1CCN(Cc2ccccc2C(F)(F)F)CC1 | > 1000
O=C(Cc1c[nH]c2ccccc12)NC1CCN(Cc2ccccc2)CC1 | > 1000
O=C(Cc1ccccc1)NC1CCN(Cc2ccc(F)cc2)CC1 | 82.9
O=C(Cc1ccccc1F)NC1CCN(Cc2cccc(I)c2)CC1 | 181
O=C(Cc1ccccc1F)NC1CCN(Cc2ccc(I)cc2)CC1 | 233
O=C(Cc1cccc(Br)c1)NC1CCN(Cc2ccc(I)cc2)CC1 | 90.3
O=C(Cc1ccccc1)NC1CCN(Cc2ccccc2I)CC1 | 631
O=C(Cc1ccccc1)NC1CCN(Cc2ccc(F)c(F)c2)CC1 | 232
O=C(Cc1ccccc1)NC1CCN(Cc2ccc([N+](=O)[O-])cc2)CC1 | 319
O=C(Cc1ccc(I)cc1)NC1CCN(Cc2ccccc2)CC1 | 61.3
O=C(Cc1cccc(F)c1)NC1CCN(Cc2ccc(I)cc2)CC1 | 168
O=C(CSc1ncccn1)NC1CCN(Cc2ccccc2)CC1 | > 1000
O=C(Cc1ccccc1)NC1CCN(Cc2ccccc2F)CC1 | 683
O=C(Cc1ccccc1)NC1CCN(Cc2cccc(C(F)(F)F)c2)CC1 | 513
COc1ccc2[nH]cc(CC(=O)NC3CCN(Cc4ccccc4)CC3)c2c1 | > 1000
O=C(Cc1ccccc1)NC1CCN(Cc2ccccc2)CC1 | 240
OC(CCCN1CCC(O)(c2ccc(Cl)cc2)CC1)c1ccc(F)cc1 (stereo not given) [HYDROXYHALOPERIDOL] | 28.6
